The source made the active and inactive calls. The rule behind the calls is not given here.
Legend:
[1] = target: T1, Acid-sensing ion channel 3 (Homo sapiens) (UniProt Q9UHC3); test: Inhibition of ASIC3 at 20 uM assessed as inhibition of peak current by patch clamp electrophysiology relative to baseline
T1 sequence (whole entry): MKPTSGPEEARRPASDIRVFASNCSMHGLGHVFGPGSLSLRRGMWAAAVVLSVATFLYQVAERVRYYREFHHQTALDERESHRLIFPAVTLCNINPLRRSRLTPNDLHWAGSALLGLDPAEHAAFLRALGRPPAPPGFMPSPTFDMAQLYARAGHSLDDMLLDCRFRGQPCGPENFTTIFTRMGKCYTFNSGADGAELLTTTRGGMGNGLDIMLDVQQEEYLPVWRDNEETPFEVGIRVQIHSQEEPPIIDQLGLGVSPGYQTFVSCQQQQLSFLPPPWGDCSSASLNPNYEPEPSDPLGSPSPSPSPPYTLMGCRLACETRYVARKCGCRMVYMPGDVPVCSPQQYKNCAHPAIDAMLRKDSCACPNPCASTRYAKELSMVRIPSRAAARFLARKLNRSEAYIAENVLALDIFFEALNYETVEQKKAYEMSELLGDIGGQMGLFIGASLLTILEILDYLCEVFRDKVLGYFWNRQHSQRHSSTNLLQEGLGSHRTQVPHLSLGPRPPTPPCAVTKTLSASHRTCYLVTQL
In short: (§1)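 Automated patch clamp on ASIC3 channels, used both for single-dose screening and for multi-dose follow-up. Extracellular solution: 150 NaCl, 5 KCl, 2 CaCl2, 1 MgCl2, 12 dextrose, with HEPES pH 7.4 or MES pH 5.5. Compound applied 120 s before acid. Peak current compared with vehicle or baseline peak; N = 3.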

[2] = target: T1, Acid-sensing ion channel 3 (Homo sapiens); test: Inhibition of ASIC3 assessed as inhibition of peak current at 1 uM by patch clamp electrophysiology relative to baseline; in short: as §1
Rattus norvegicus [3] = species on record: Rattus norvegicus; test: activity against Sprague-Dawley rat complete Freund's adjuvant-induced inflammatory pain model assessed as reversal of mechanical hypersensitivity after 30 mins
Rattus norvegicus [4] = test: activity against Sprague-Dawley rat complete Freund's adjuvant-induced inflammatory pain model assessed as reversal of mechanical hypersensitivity at 30 mg/kg, ip after 30 mins
[5] = Plasma concentration in Sprague-Dawley rat after 30 mins; assay type: ADME, cell-free
In short: (§2)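 Rats from the CFA inflammatory pain study were sampled 30 min after dosing. Average concentrations were measured in plasma and in brain.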

[6] = target: T2, Acid-sensing ion channel 3 (Rattus norvegicus, UniProt O35240); test: Inhibition of rat ASIC3 assessed as inhibition of peak current by patch clamp electrophysiology; in short: as §1
T2 sequence (O35240 whole entry): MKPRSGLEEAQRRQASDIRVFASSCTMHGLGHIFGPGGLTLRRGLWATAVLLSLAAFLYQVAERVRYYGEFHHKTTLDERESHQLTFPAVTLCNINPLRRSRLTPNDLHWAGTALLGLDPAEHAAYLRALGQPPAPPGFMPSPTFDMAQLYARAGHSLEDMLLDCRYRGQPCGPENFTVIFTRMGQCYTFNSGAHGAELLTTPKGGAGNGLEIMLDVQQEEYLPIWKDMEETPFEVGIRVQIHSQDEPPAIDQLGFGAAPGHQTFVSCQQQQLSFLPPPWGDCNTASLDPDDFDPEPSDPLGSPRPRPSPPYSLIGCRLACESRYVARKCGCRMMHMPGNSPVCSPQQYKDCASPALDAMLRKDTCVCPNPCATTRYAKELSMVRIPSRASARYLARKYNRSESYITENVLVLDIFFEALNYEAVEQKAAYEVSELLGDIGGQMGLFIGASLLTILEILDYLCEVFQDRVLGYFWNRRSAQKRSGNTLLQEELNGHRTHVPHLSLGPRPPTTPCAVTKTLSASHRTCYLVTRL

[7] = Drug level in Sprague-Dawley rat brain after 30 mins; assay type: ADME, tissue-based; settings: read-out: Drug uptake; in short: as §2
[8] = target: T3, Acid-sensing ion channel 3 (Homo sapiens, UniProt Q9UHC3); test: Inhibition of ASIC3 assessed as inhibition of peak current by patch clamp electrophysiology; in short: as §1
T3 sequence (Q9UHC3 whole entry): T1 sequence (whole entry)

| SMILES | inhibition [1] [%] | inhibition [2] [%] | other results |
| --- | --- | --- | --- |
| CN(C)c1nc(N)c(C(=O)NC(=N)N)nc1Cl | 91 | 37 |  |
| NC(N)=NC(=O)c1ncc(-c2cccc(-c3ccoc3)c2)nc1N | 82 | 30 |  |
| NC(N)=NC(=O)c1nc(Cl)c(Nc2cnc3ccccc3c2)nc1N |  | 28 |  |
| NC(N)=NC(=O)c1nc(Cl)c(Sc2ccccc2)nc1N |  | 11 |  |
| NC(N)=NC(=O)c1nc(Cl)c(OCc2ccc3ccccc3c2)nc1N |  | 9 |  |
| NC(N)=NC(=O)c1nc(Cl)c(N2CCc3ccccc3C2)nc1N | 96 | 52 |  |
| C=CCNc1nc(N)c(C(=O)N=C(N)N)nc1Cl | 78 | 16 |  |
| NC(N)=NC(=O)c1nc(Cl)c(Sc2ccc3ccccc3c2)nc1N |  | 12 |  |
| CCCN(C)c1nc(N)c(C(=O)N=C(N)N)nc1Cl | 91 | 32 |  |
| NC(N)=NC(=O)c1nc(Cl)c(NCC2CCc3ccccc3C2)nc1N (stereo unspecified) |  | 44 |  |
| NC(N)=NC(=O)c1ncc(-c2ccccc2-c2ccccc2)nc1N |  | 8 |  |
| NC(N)=NC(=O)c1nc(Cl)c(Oc2ccc3ccccc3n2)nc1N |  | 34 |  |
| NC(N)=NC(=O)c1nc(Cl)c(NCc2ccccc2Cl)nc1N | 90 | 31 |  |
| NC(N)=NC(=O)c1nc(Cl)c(Nc2cccc(Cl)c2)nc1N | 94 | 47 |  |
| CC(C)(C)Nc1nc(N)c(C(=O)N=C(N)N)nc1Cl | 48 |  |  |
| NC(N)=NC(=O)c1nc(Cl)c(O)nc1N | 9 |  |  |
| NC(N)=NC(=O)c1nc(Cl)c(N2CCCC2)nc1N | 84 | 12 |  |
| NC(N)=NC(=O)c1nc(Cl)c(NCc2ccc3ccccc3c2)nc1N | 93 | 27 |  |
| NC(N)=NC(=O)c1nc(Cl)c(N2CCCCC2)nc1N | 85 |  |  |
| NC(N)=NC(=O)c1nc(Cl)c(NCCc2ccccc2F)nc1N |  | 34 |  |

| SMILES | inhibition [1] [%] | inhibition [2] [%] | other results |
| --- | --- | --- | --- |
| NC(N)=NC(=O)c1ncc(-c2ccc(-c3ccccc3)cc2)nc1N |  | 7 |  |
| NC(N)=NC(=O)c1ncc(-c2cccc(-c3ccccc3)c2)nc1N |  | 72 | Activity (Rattus norvegicus [3]): Dose-dependent effect; Activity (Rattus norvegicus [4]): Active; concentration at 0.5 h [5]: 2900 nM; IC50 [6]: 950 nM; concentration at 0.5 h [7]: 79 nM; IC50 [8]: 490 nM |
| NC(N)=NC(=O)c1nc(Cl)c(NCc2cccc(F)c2)nc1N | 90 | 29 |  |
| CCCNc1nc(N)c(C(=O)N=C(N)N)nc1Cl | 91 | 24 |  |
| NC(N)=NC(=O)c1nc(Cl)c(NCCc2ccc(F)cc2)nc1N |  | 32 |  |
| NC(N)=NC(=O)c1ncc(-c2cccc3ccccc23)nc1N |  | 21 |  |
| NC(N)=NC(=O)c1nc(Cl)c(Nc2ccncc2)nc1N |  | 14 |  |
| NC(N)=NC(=O)c1nc(Cl)c(NCc2ccccc2F)nc1N | 92 | 26 |  |
| NC(N)=NC(=O)c1nc(Cl)c(Oc2ccc3cccnc3c2)nc1N |  | 32 |  |
| NC(N)=NC(=O)c1nc(Cl)c(Oc2ccc3ccccc3c2)nc1N | 91 | 33 |  |
| NC(N)=NC(=O)c1nc(Cl)c(N2CCc3ccccc32)nc1N | 89 | 46 |  |
| NC(N)=NC(=O)c1ncc(-c2ccc3ccccc3c2)nc1N |  | 6 |  |
| CSc1nc(N)c(C(=O)N=C(N)N)nc1Cl |  | 12 |  |
| NC(N)=NC(=O)c1nc(Cl)c(NC2CCCCC2)nc1N | 92 | 21 |  |
| NC(N)=NC(=O)c1ncc(-c2ccsc2)nc1N |  | 23 |  |
| NC(N)=NC(=O)c1nc(Cl)c(NCc2ccc(Cl)cc2)nc1N | 97 | 46 |  |
| COc1nc(N)c(C(=O)N=C(N)N)nc1Cl |  | 21 |  |
| NC(N)=NC(=O)c1ncc(Cc2ccccc2)nc1N |  | 4 |  |
| N=C(N)NC(=O)c1nc(Cl)c(N2CCCCCC2)nc1N | 51 |  |  |
| NC(N)=NC(=O)c1nc(Cl)c(Nc2ccc3ccccc3c2)nc1N | 98 | 62 | IC50 [8]: 510 nM |

| SMILES | inhibition [1] [%] | inhibition [2] [%] | other results |
| --- | --- | --- | --- |
| N=C(N)NC(=O)c1nc(Cl)c(N)nc1N [AMILORIDE] | 65 | 22 | IC50 [8]: 4400 nM |
| Cc1cc(C)cc(-c2cnc(C(=O)N=C(N)N)c(N)n2)c1 | 95 | 39 |  |
| N=C(N)NC(=O)c1ncc(-c2cccc(-c3ccsc3)c2)nc1N |  |  | IC50 [8]: 640 nM |
| NC(N)=NC(=O)c1nc(Cl)c(Oc2ccccc2)nc1N | 90 | 23 |  |
| NC(N)=NC(=O)c1nc(Cl)c(NCCc2cccc(F)c2)nc1N |  | 46 |  |
| NC(N)=NC(=O)c1nc(Cl)c(Nc2ccc3ncccc3c2)nc1N |  | 41 |  |
| NC(N)=NC(=O)c1nc(Cl)c(N2CCOCC2)nc1N | 60 |  |  |
| CN(c1nc(N)c(C(=O)N=C(N)N)nc1Cl)C1CCCCC1 | 57 |  |  |
| NC(N)=NC(=O)c1nc(Cl)c(NC2CC2)nc1N | 78 |  |  |
| NC(N)=NC(=O)c1nc(Cl)c(Nc2ccccn2)nc1N | 25 |  |  |
| NC(N)=NC(=O)c1ncc(-c2cccc(-c3ccsc3)c2)nc1N | 90 | 58 |  |
| N=C(N)NC(=O)c1nc(Cl)c(NCCc2ccccc2)nc1N | 94 | 46 |  |
| NC(N)=NC(=O)c1nc(Cl)c(NCC(F)(F)F)nc1N | 74 |  |  |
| NC(N)=NC(=O)c1nc(Cl)c(Nc2ccccc2)nc1N | 95 | 44 |  |
| NC(N)=NC(=O)c1nc(Cl)c(NCC2CCCCC2)nc1N | 96 | 28 |  |
| NC(N)=NC(=O)c1nc(Cl)c(Oc2cc3ccccc3cn2)nc1N |  | 11 |  |
| NC(N)=NC(=O)c1ncc(-c2ccccc2)nc1N |  | 35 |  |
| CN1CCN(c2nc(N)c(C(=O)N=C(N)N)nc2Cl)CC1 | 51 |  |  |
| NC(N)=NC(=O)c1nc(Cl)c(Nc2ccc(C(F)(F)F)cc2)nc1N |  | 50 |  |

Source: ChEMBL document CHEMBL1138609, “Amiloride derived inhibitors of acid-sensing ion channel-3 (ASIC3)” (Bioorg Med Chem Lett, 2009)
